This is a sample that favours compounds with a hit; in the whole collection about 2.2% have one here.
CR mimetic SO = lowers age-related superoxide in aged yeast cells; AID 2690; 330,000 tested, 0.18% active; S. cerevisiae aged cells, superoxide DHE fluorescence; active compounds read low; superoxide response (% of plate mean), % at 10 µM;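 active = superoxide response under a set limit, about three screen SD below normal, cut at about 65% in these data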;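 also: yeast aged for seven days with compound at 30 °C before DHE staining; 100% = average MFI of all compound-treated wells on the plate with controls excluded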
rRNA inh HTS = inhibits bacterial ribosomal RNA function over humanized ribosomes. E. coli WT GFP vs humanized-ribosome RFP mutants, fluorescence, 24 h; active compounds read low; DMSO median 0, no signal -100. GFP signal change (wild-type ribosome), % (test concentration not listed). 350,000 tested, 1.6% active. AID 720706;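 active = significant combined selectivity score with lowered wild-type GFP, culture density cut under 30%, mutant RFP and density less affected; inactive = any of these conditions unmet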
PglD DTNB = PglD (C. jejuni) enzyme inhibition; inhibition, % at 12.5 µM; purified PglD enzyme, DTNB colorimetric CoA detection; 360,000 tested, 0.098% active; AID 602405; in the data active = inhibition above about 16%, passing the limit was not always enough
SUMO Mot1 rescue = inhibitors of SUMOylation pathway: yeast Mot1-301 growth rescue; S. cerevisiae Mot1-301 growth rescue, ATP luminescence, 38.5C; percent above DMSO median, 100 means doubled; growth rescue, % at 18.8 µM; 320,000 tested, 1% active;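 active = every valid replicate shows activation above 250% relative to neutral control wells; inactive = the rest, any valid replicate at or below 250%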;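 also: OY570 slx delta 5 strain wells were the positive control but not used for scaling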
Cneo AK release = Cryptococcus neoformans lysis via adenylate kinase release; 360,000 tested, 0.2% active; C. neoformans lysis, adenylate kinase release luminescence, 4 h; normalised: neutral wells 0, clomiphene wells 100; AID 651654; lysis activity, % at 15 µM;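 active = mean lysis activity across replicates of at least 80%, whatever share of replicates individually reach that level; inactive = mean lysis activity below 80%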
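Material – Cryptococcus neoformans yeast cells · Quantity – 5 × 10^6 yeast cells/mL · Buffer or medium – YPD medium · Compound – single dose · Timing – 4 h static compound exposure, 37 °C, read 1 h post-reagent · Signal – adenylate kinase release luminescence · Read-out basis – lysis from increased AK signal · Benchmarks – Clomiphene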
The depositor's hits bear a star; / = no result shown; + = active, no number.

SMILES	CR mimetic SO	rRNA inh HTS	PglD DTNB	SUMO Mot1 rescue	Cneo AK release
O=C(C[C@H]1C[C@@H]2c3cc(NC(=O)CC4CC4)ccc3O[C@@H]2[C@H](CO)O1)NCc1cccc(F)c1	/	-1	1	/	8
O=C(O)c1ccc(N2C(=O)C3C4c5ccccc5C(Br)(c5ccccc54)C3C2=O)cc1 (stereo not given)	78	-36*	/	94	/
COc1ccc(-c2cn3c(C)c(C(=O)Nc4cccc(C)n4)sc3n2)cc1	96	-30*	2	6	0
COc1ccc(-c2cc(-c3cc(F)ccc3O)[nH]n2)cc1OC	98	-33*	1	4	-7
Cc1nc(N2CCOCC2)nc(Oc2ccccc2)c1[N+](=O)[O-]	100	-43*	/	10	/
C[C@@H]1CN([C@@H](C)CO)S(=O)(=O)c2ccc(-c3ccc(F)cc3)cc2O[C@H]1CN(C)C(=O)C1CC1	/	-6	/	/	/
COC(=O)C1CSc2[nH]c(=O)sc2C1c1ccc(OC)c(OC)c1 (stereo not given)	103	/	-3	-8	-1
Clc1cccc(CN2CCCCCC2)c1	96	2	2	25	-1
Cc1onc(-c2c(Cl)cccc2Cl)c1C(=O)Nc1ccc(C(N)=O)cc1	91	/	-3	-9	0
CCOC(=O)C1C(=O)C=C(c2cccs2)CC1c1ccccc1C (stereo not given)	91	/	/	13	/
CN(C)c1ccc(CNC(=O)C2(C)Cc3c(-c4ccc5c(c4)OCO5)ccnc3O2)cc1 (stereo not given)	/	-15*	6	/	0
O=C(NCc1ccc(Cl)cc1)c1cccc(S(=O)(=O)N2CCCC2)c1	102	-19*	1	-5	1
CCCCc1cc(=O)oc2c3c(cc(OCC(=O)N4CCC[C@H]4C(=O)O)c12)OC(C)(C)CC3	111	/	9	721*	6
Cc1noc(C)c1S(=O)(=O)Nc1ccc2c(c1)C(=O)N([C@H](C)CO)C[C@@H](C)[C@@H](CN(C)C(=O)Nc1ccccc1)OCCCC[C@@H](C)O2	/	2	11	/	-5
Cc1ccc(C(=O)N/C(=C\c2ccc(Br)cc2)c2nc(=S)[nH][nH]2)cc1	105	-25*	3	23	0
O=C(NC(=S)NNC(=O)c1ccccc1F)c1cccnc1	106	-19*	-1	-3	0
C[C@H]1CN([C@@H](C)CO)C(=O)Cc2cc(NS(=O)(=O)c3cccs3)ccc2O[C@H]1CN(C)S(=O)(=O)c1ccc(Cl)cc1	/	4	/	/	/
COc1ccc(Cn2c(=O)c3[nH]cnc3n(-c3ccc(C)cc3)c2=O)cc1	109	-20*	4	4	-2
COc1ccccc1NC(=O)N[C@H]1CC[C@@H](CC(=O)N[C@H](C)c2ccccc2)O[C@@H]1CO	/	2	-5	/	-14
CO[C@@H]1CN(C)C(=O)c2cc(NC(=O)C3CCCC3)ccc2OC[C@H](C)N(C(C)=O)C[C@@H]1C	/	0	4	/	1
COc1ccc(CCNC(=O)CO/N=C/c2cc3c(cc2Br)OCO3)cc1OC	77	-36*	-6	4	-2
C[C@@H]1CN([C@@H](C)CO)C(=O)c2cc(NS(=O)(=O)c3cn(C)cn3)ccc2O[C@H]1CN(C)C	/	-1	0	/	1
O=C(COc1ccc2c(-c3ccccc3)cc(=O)oc2c1)NCC1CCC(C(=O)O)CC1 (stereo not given)	113	-12	1	210	-3
COc1ccc(C)cc1N(C(=O)c1ccc(C#N)cc1)C1=NC(C)(C)CS1	101	10	-5	-10	12
CC(C)NC(=O)Nc1ccc2c(c1)C(=O)N([C@H](C)CO)C[C@@H](C)[C@@H](CN(C)C(=O)NC(C)C)OCCCC[C@@H](C)O2	/	3	-3	/	0
SMILES	CR mimetic SO	rRNA inh HTS	PglD DTNB	SUMO Mot1 rescue	Cneo AK release
CC(=O)Nc1cccc(NC(=O)c2ccccc2Cl)c1	/	12	2	/	-2
CCC(=O)N1[C@@H](CO)[C@@H](c2ccccc2)[C@@H]1CN(CC)C(=O)c1cccc(F)c1	/	0	1	/	-1
CCn1c(Cc2ccccc2)nnc1SCC(=O)Nc1ccc(N2CCOCC2)c(Cl)c1	106	/	6	-16	9
O=[N+]([O-])c1ccccc1CNC(Cc1ccccc1)c1ccccc1 (stereo not given)	97	-30*	0	-8	1
COc1cc(N=c2c([N+](=O)[O-])nn(-c3ccc4c(c3)OCCO4)n2O)cc(OC)c1	102	/	/	274*	/
COc1ccc(/C=N/NC(=O)c2ccccc2O)cc1Cn1nnc2ccccc21	97	-23*	-5	5	4
C[C@@H]1CN([C@@H](C)CO)C(=O)c2cc(NS(C)(=O)=O)ccc2O[C@@H](C)CCCCO[C@H]1CN(C)S(=O)(=O)c1ccc(F)cc1	/	-2	4	/	1
COC(=O)C1=NN(C(=O)c2cccc(Cl)c2)C(O)(C(C)(C)C)C1 (stereo not given)	80	/	5	2	-3
COc1ccc(C(=O)NCC2CCN(C(=O)C(=O)c3cc4ccccc4o3)CC2)c(OC)c1	/	-13*	/	/	/
CN1C[C@@H]2[C@H](c3ccccc31)[C@@H](CO)N2C(=O)Nc1ccc(F)cc1	/	-9	0	/	-4
O=C(Nc1ccno1)Nc1ccc(Cl)cc1Cl	112	-30*	/	30	/
Cc1oc2ccc(O)cc2c1C(=O)c1ccc(Br)cc1	107	-23*	/	25	/
NNc1nc2c(-c3ccc(F)cc3)nnn2c2ccccc12	108	-17*	-2	-4	0
CCc1nnc(NC(=S)Nc2ccccc2)s1	94	-1	/	9	/
O=C(COc1ccc2c(c1)CCC2)NCc1cccc(Cl)c1	89	/	/	14	/
O=C(Nc1ccccc1)Nc1ccc2c(c1)[C@H]1C[C@H](CC(=O)N3CCCCC3)O[C@@H](CO)[C@H]1O2	/	-1	2	/	4
O=C(/C(=C\c1ccccc1)c1nc2ccccc2[nH]1)c1ccc(Cl)cc1	95	/	/	+	/
COc1ccc(/C=C/C(=O)NCCNC(=O)c2ccccc2)cc1OC	99	-22*	0	31	0
O=C(NNC(=O)c1sc2ccccc2c1Cl)Nc1ccc(Cl)cc1	96	-20*	4	-11	4
O=C(NC[C@@H]1[C@H](c2ccccc2)[C@@H](CO)N1C(=O)Cc1cccnc1)C1CCC1	/	3	0	/	84*
C=CCn1c(-c2cc3c(s2)CCC(CC)C3)n[nH]c1=S (stereo not given)	89	-38*	/	2	/
CN(C)CCCN(C(=O)c1ccc(S(=O)(=O)N2CCc3ccccc32)cc1)c1nc2c(Cl)cccc2s1	114	-40*	1	-8	5
Cc1cccc(N2CCN(C(=O)CN3C(=O)NC(C)(C4CC4)C3=O)CC2)c1C (stereo not given)	/	-4	-1	/	4
CC(=O)CCc1oc2ccccc2c1-c1ccccc1	86	-34*	3	8	0

Assay outcomes: PubChem, several laboratories
